B1: UDA (protein, UniProt P11218 24-372, looked up)
Lectin/endochitinase 1: QRCGSQGGGGTCPALWCCSIWGWCGDSEPYCGRTCENKCWSGERSDHRCGAAVGNPPCGQDRCCSVHGWCGGGNDYCSGSKCQYRCSSSVRGPRVALSGNSTANSIGNVVVTEPLFDQMFSHRKDCPSQGFYSYHSFLVAAESFPAFGTIGDVATRKREVAAFLAHISQATSGERSDVENPHAWGLCHINTTTVTENDFCTSSDWPCAAGKKYSPRGPIQLTHNFNYGLAGQAIGEDLIQNPDLVEKDPIISFKTALWFWMSQHDNKPSCHDIVLNANSAANRIPNKGVIGNIISRAFGHDDFAVRSSSIGFYKRYCDMLGVSYGHDLKYWFDNTPSSEFQRIQMRVAA

Key:
Format in all cases: cell-based
HeLa cells = test: Cytotoxicity in uninfected cell cultures; conditions: cell morphology
Outline: (§1)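 Uninfected cell cultures are exposed to serial dilutions of test compound in parallel with the virus cytopathicity assays. Cells are examined microscopically. Minimum cytotoxic concentration is the lowest concentration causing a microscopically detectable alteration of normal cell morphology.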

Vero cells = test: Cytotoxicity in uninfected cell cultures; conditions: cell morphology
Outline: as §1

Aspergillus niger = test: MIC by tube dilution method; conditions: observed, A. niger, 25 °C 7 d
Escherichia coli = test: MIC by tube dilution method; conditions: observed, E. coli, 37 °C 24 h
Outline: (§2)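 Test compound is diluted in double strength nutrient broth (I.P.) by tube dilution, with ciprofloxacin as reference. Samples incubated at 37 °C for 24 h. MIC is the lowest concentration inhibiting microbial growth, transformed into pMIC for analysis.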

Feline Herpes virus = test: organism not typed; conditions: for EC50: CRFK, read-out: EC50 Feline Corona Virus
B. subtilis = test: Minimum bactericidal concentration; conditions: static when MBC 3-fold higher than MIC
[1] = test system: S. aureus, B. subtilis, E. coli, C. albicans and A. niger; test: Average antimicrobial activity; conditions: mean of five pMIC values
C. albicans and A. niger = test: Average antifungal activity; conditions: average antifungal activity (pMICca + pMICan)/2
HEL cells = test: Cytotoxicity in uninfected cell cultures; conditions: microscopically detectable alteration of cell morphology
Outline: as §1

Staphylococcus aureus = test: MIC by tube dilution method; conditions: observed, S. aureus, 37 °C 24 h
[2] = test system: S. aureus, B. subtilis and E. coli; test: Average antibacterial activity; conditions: average antibacterial activity (pMICsa + pMICbs + pMICec)/3
Candida albicans = test: MIC by tube dilution method; conditions: observed, C. albicans, 37 °C 48 h
Para-influenza-3 virus = test: organism not typed; conditions: Vero, read-out: EC50 Para-influenza-3 virus
Bacillus subtilis = test: MIC by tube dilution method; conditions: observed, B. subtilis, 37 °C 24 h
Outline: as §2

Reovirus-1 = test: organism not typed; conditions: Vero, read-out: EC50 Reovirus-1
Punta Toro virus = test: microbe, parasite or virus in culture; conditions: Vero, read-out: EC50 Punta Toro virus
Coxsackie virus B4 = test: microbe, parasite or virus in culture; conditions: Enterovirus B, B4, HeLa, read-out: EC50 Coxsackie virus B4 visual CPE score
Sindbis virus = test: microbe, parasite or virus in culture; conditions: Vero, read-out: EC50 Sindbis virus
S. aureus = test: Minimum bactericidal concentration; conditions: static when MBC 3-fold higher than MIC
[3] = test system: Herpes simplex virus-1 (KOS); test: microbe, parasite or virus in culture; conditions: Human alphaherpesvirus 1, HEL, read-out: EC50 Herpes simplex virus-1 (KOS)
[4] = test system: Vesicular stomatitis virus; test: microbe, parasite or virus in culture; conditions: HEL, read-out: EC50 Vesicular stomatitis virus
[5] = test system: Herpes simplex virus-2 (G); test: microbe, parasite or virus in culture; conditions: Human alphaherpesvirus 2, HEL, read-out: EC50 Herpes simplex virus-2 (G)
Vaccinia virus = test: microbe, parasite or virus in culture; conditions: Orthopoxvirus vaccinia, HEL, read-out: EC50 Vaccinia virus
[6] = test system: Feline Corona virus (FIPV); conditions: CRFK cell cultures, MTS assay

Molecule	Cytotoxicity Minimum cytotoxic concentration (HeLa cells)	Minimum cytotoxic concentration (Vero cells)	pMICan (Aspergillus niger)	pMICec (Escherichia coli)	EC50 (Feline Herpes virus) [mg/L]	pMICam [1]	pMICaf (C. albicans and A. niger)	Minimum cytotoxic concentration (HEL cells)	pMICsa (Staphylococcus aureus)	pMICab [2]	pMICca (Candida albicans)	EC50 (Para-influenza-3 virus)	pMICbs (Bacillus subtilis)	EC50 (Reovirus-1)	EC50 [4] [µM]	EC50 (Vaccinia virus) [µM]	further results
Cc1ccc(C(=O)n2c(-c3ccc(S(=O)(=O)O)cc3)nc3ccccc32)cc1 [Compound 11]	>100 µg/mL	>100 µg/mL	0.89	2.10	> 100	1.71	1.20	>100 µg/mL	2.10	2.05	1.50	> 100 mg/L	1.95	> 100 mg/L	–	–	bacteriostatic/bactericidal action against B. subtilis (B. subtilis): active bacteriocidal agents
Nc1ncnc2c1ncn2C[C@H](O)CO [(S)-DHPA]	>250 µM	>250 µM	–	–	–	–	–	–	–	–	–	> 250 µM	–	> 250 µM	–	–	EC50 (Punta Toro virus): > 250 µM; EC50 (Coxsackie virus B4): > 250 µM; EC50 (Sindbis virus): > 250 µM
CCCCC(=O)n1c(-c2ccc(S(=O)(=O)O)cc2)nc2ccccc21 [Compound 17]	>100 µg/mL	>100 µg/mL	1.16	1.76	> 100	1.58	1.31	>100 µg/mL	1.76	1.76	1.46	> 100 mg/L	1.76	> 100 mg/L	–	–	bacteriostatic/bactericidal action against B. subtilis (B. subtilis): active bacteriocidal agents; bacteriostatic/bactericidal action against S. aureus (S. aureus): active bacteriocidal agents
Nc1ccn(C[C@@H](CO)OCP(=O)(O)O)c(=O)n1 [Cidofovir]	–	–	–	–	–	–	–	–	–	–	–	–	–	–	> 250	> 250	EC50 [3]: 0.4 µM; EC50 [5]: 0.2 µM
Cc1ccc(S(=O)(=O)n2c(-c3ccc(S(=O)(=O)O)cc3)nc3ccccc32)cc1 [Compound 20]	>100 µg/mL	>100 µg/mL	1.23	1.54	> 100	1.60	1.39	>100 µg/mL	1.84	1.74	1.54	> 100 mg/L	1.84	> 100 mg/L	–	–	EC50 (Sindbis virus): > 100 mg/L
NC(=O)c1ncn([C@@H]2O[C@H](CO)[C@@H](O)[C@H]2O)n1 [Ribavirin]	>250 µM	>250 µM	–	–	–	–	–	>250 µM	–	–	–	95 µM	–	–	> 250	10	EC50 [3]: 1 µM; EC50 (Sindbis virus): > 250 µM; EC50 [5]: 2 µM
Nc1nc(O)c2ncn(COC(CO)CO)c2n1 [Ganciclovir]	–	–	–	–	–	–	–	>100 µM	–	–	–	–	–	–	> 100	> 100	EC50 [3]: 0.03 µM; EC50 [5]: 0.03 µM
O=c1[nH]c(=O)n([C@H]2C[C@H](O)[C@@H](CO)O2)cc1/C=C/Br [Brivudin]	–	–	–	–	–	–	–	–	–	–	–	–	–	–	> 250	112	–
Cc1ccccc1C(=O)n1c(-c2ccc(S(=O)(=O)O)cc2)nc2ccccc21 [Compound 10]	>100 µg/mL	>100 µg/mL	1.20	2.10	> 100	1.80	1.35	>100 µg/mL	2.10	2.10	1.50	> 100 mg/L	2.10	> 100 mg/L	–	–	bacteriostatic/bactericidal action against S. aureus (S. aureus): active bacteriocidal agents
COc1ccc(C(=O)n2c(-c3ccc(S(=O)(=O)O)cc3)nc3ccccc32)cc1 [Compound 8]	>100 µg/mL	>100 µg/mL	1.21	2.12	> 100	1.82	1.36	>100 µg/mL	2.12	2.12	1.51	> 100 mg/L	2.12	> 100 mg/L	–	–	–
B1	–	–	–	–	–	–	–	–	–	–	–	–	–	–	–	–	EC50 Feline Herpes Virus (FIPV) [6]: 1.5 mg/L; EC50 Feline Corona Virus (Feline Herpes virus; CRFK cell cultures, MTS assay): 0.4 mg/L

From article PMC7115694 (European Journal of Medicinal Chemistry, 2010)
